First the molecules themselves.
T1: ZO-1 PDZ2 R251A (human, UniProt Q07157 186-264, R251A)
T1 sequence: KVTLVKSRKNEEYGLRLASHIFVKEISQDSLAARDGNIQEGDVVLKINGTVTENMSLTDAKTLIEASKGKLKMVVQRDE

T2: ZO-1 PDZ2 K253A (human, UniProt Q07157 186-264, K253A)
T2 sequence: T1 sequence with A66R, K68A

T3: ZO-1 PDZ2 R193A (human, UniProt Q07157 186-264, R193A)
T3 sequence: T1 sequence with R8A, A66R

T4: ZO-1 PDZ2 R219A (human, UniProt Q07157 186-264, R219A)
T4 sequence: T1 sequence with R34A, A66R

T5: ZO-1 PDZ2 K194A (human, UniProt Q07157 186-264, K194A)
T5 sequence: T1 sequence with K9A, A66R

T6: ZO-1 PDZ2 R251AK253A (human, UniProt Q07157 186-264, R251A | K253A)
T6 sequence: T1 sequence with K68A

B1: GST-ZO1-PDZ2 WT (domain or fragment, human)
chain: T1 sequence with A66R

The test system of series [1] is GST-ZO1-PDZ2. As to the kind of experiment: Kinetic SPR measurements. It is filed as binding, human. The note with it: 1 µM protein, POPC/POPE/POPS/PtdInsP (37:40:20:3) vesicles, 20 mM HEPES pH 7.4, 0.16 M KCl. A digest of the protocol:
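GST-fused PDZ2 was expressed in E. coli BL21(DE3) with IPTG induction at 37°C for 4 h, then purified on glutathione-Sepharose. Active sensor surface carried PtdInsP-containing vesicles and the control surface carried POPC/POPE (60:40) vesicles, both from 0.4 mg/ml lipid solution and loaded to equal RU. Seven PtdInsP species were compared. Kinetic data gave relative membrane affinity only; no Kd was derived.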
For orientation: Surface plasmon resonance follows binding to a sensor surface in real time, without labels.

Series [2] relates to GST-ZO1-PDZ2. Put plainly: ELISA PtdInsP binding assay. Also noted: species or system human. As to conditions: ELISA on PIP plates, absorbance 450 nm, n=3, protein 10 nM, 1 h room temperature. A digest of the protocol: (§1)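 GST-fusion PDZ2 domains (ZO-1 human, ZO-2 mouse) or GST-PH domain of PLC-δ1 (positive control) at 10 nM, with GST as negative control, were incubated 1 h at room temperature on preblocked PtdInsP-coated plates. Wells were washed three times with PBS/0.1% Tween-20, then probed 1 h at room temperature with HRP-anti-GST. Detection used TMB substrate with absorbance at 450 nm; mean ± SD, n = 3.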
(In general: An ELISA detects its analyte on a solid surface through an enzyme-linked reagent.)

Series [3] has as its system GST-ZO2-PDZ2 WT binding to Cx43 peptide. As to the kind of experiment: Pull-down competition by phospholipids. Also noted: species or system mouse. As to conditions: 3 µg GST-ZO2-PDZ2 WT preincubated with phospholipid liposomes. A digest of the protocol: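 3 μg GST-ZO-2 PDZ2 WT was preincubated with phospholipid liposomes at increasing concentrations. It was then pulled down with Cx43 C-terminal 20-mer peptide coupled to CNBr-activated Sepharose 4B at 5–7 mg/ml.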

The test system of a further series is GST-ZO2-PDZ2. As to the kind of experiment: ELISA PtdInsP binding assay. As to conditions: ELISA on PIP plates, absorbance 450 nm, n=3, protein 10 nM, 1 h room temperature. Also noted: species or system mouse. A digest of the protocol:
as §1

Series [4] has as its target Connexin43 (Homo sapiens) (UniProt P17302). The note with it: cited from earlier work.
The target in series [5] is ZO-1 PDZ2 R219A (Homo sapiens, UniProt Q07157, R219A). As to the kind of experiment: ITC peptide binding. Summed up: (§2)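 Each PDZ2 domain, wild type or point mutant, was held at 20 μM in 20 mM HEPES, 150 mM NaCl, pH 7.5, degassed. It was titrated with 20 × 15 μl injections of 200 μM Cx43 C-terminal 20-mer peptide, stirred at 250 rpm, with 5 min between injections. Peptide-into-buffer dilution heat was subtracted, and integrated data were fitted to a binding model. Representative of duplicate runs.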

Series [6] addresses ZO-1 PDZ2 K194A (Homo sapiens, UniProt Q07157, K194A). Put plainly: ITC peptide binding. Summed up:
as §2

The next series concerns the target ZO-1 PDZ2 R201A (Homo sapiens, UniProt Q07157, R201A). As to the kind of experiment: ITC peptide binding. Summed up: as §2
Series [7] addresses ZO-1 PDZ2 R193A (Homo sapiens, UniProt Q07157, R193A). Put plainly: ITC peptide binding. A digest of the protocol:
as §2

For another series, the target named is ZO-1 PDZ2 K246A (Homo sapiens, UniProt Q07157, K246A). Put plainly: ITC peptide binding. A digest of the protocol:
as §2

A further series has as its system GST-ZO1-PDZ1–3. Put plainly: Lipid-overlay assay. It is filed as binding, human. The note with it: PIP strips, not quantitative, no membrane environment. Summed up: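 A GST-fused human ZO-1 PDZ1–3 construct was overlaid on nitrocellulose membranes carrying immobilised phospholipids, following the manufacturer's protocol. GST served as negative control and the GST-PH domain of LL5α as positive control. Lipids were not in a membrane environment, and the readout is qualitative.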

In series [8] the target is Connexin43 (Homo sapiens) (UniProt P17302). As to conditions: cited from earlier work. The source holds these as a separate data set.
For series [9], the target named is Connexin 43 (Cx43) C-terminal peptide. Put plainly: ITC. (In general: Isothermal titration calorimetry measures the heat released or taken up as one component is titrated into another.)
Another series concerns the target GST-ZO2-PDZ2 WT (mouse). Put plainly: SEC.
The test system of a further series is nuclear speckles. As to conditions: transcriptional inhibition; ref [39]; cited from earlier work.
The series “SEC” concerns the molecule itself. As to the kind of experiment: SEC.
The next series deals with T1, ZO-1 PDZ2 R251A. Put plainly: ITC.
Another series deals with T2, ZO-1 PDZ2 K253A. As to the kind of experiment: ITC.
Series [10] addresses T3, ZO-1 PDZ2 R193A. As to the kind of experiment: ITC.
The series “GST-ZO1-PDZ2 WT” has as its target B1. Put plainly: ITC.
Series [11] concerns the target T4, ZO-1 PDZ2 R219A. As to the kind of experiment: ITC.
Series [12] concerns the target T5, ZO-1 PDZ2 K194A. Put plainly: ITC.
The next series concerns the target T6, ZO-1 PDZ2 R251AK253A. Put plainly: ITC.

Substitutions are numbered along the chain they refer to. Like-named read-outs stand apart in the source and are kept apart here. *1 amine or outer side, *2 acyl side, *3 side chain or, on linkers, in order; H or OH if unused. Where a SMILES comes first, the peptide text is derived from it. Bridges are numbered along the chain shown (N, C = ends). Roman numbers before positions name the chains, in order. [ ]: non-standard residue; d: D form. Actinocin(9to1) = Cc1c2oc3c(C)ccc(C(=O)[*:1])c3nc-2c(C(=O)[*:2])c(N)c1=O; NMeV = CN[C@H](C(=O)O)C(C)C; Sar = CNCC(=O)O

Sequence of ZO-1 PDZ2 R219A (Homo sapiens, UniProt Q07157, R219A) (Q07157 186-264 R219A limits assumed): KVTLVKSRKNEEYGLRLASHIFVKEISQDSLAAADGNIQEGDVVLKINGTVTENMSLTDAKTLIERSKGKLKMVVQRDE
Sequence of ZO-1 PDZ2 K194A (Homo sapiens, UniProt Q07157, K194A) (Q07157 186-264 K194A limits assumed): as the sequence (Q07157 186-264 R219A limits assumed) above, with K9A, A34R counted along it
Sequence of ZO-1 PDZ2 R193A (Homo sapiens, UniProt Q07157, R193A) (Q07157 186-264 R193A limits assumed): as the sequence (Q07157 186-264 R219A limits assumed) above, with R8A, A34R counted along it
Sequence of ZO-1 PDZ2 R201A (Q07157 186-264 R201A limits assumed): as the sequence (Q07157 186-264 R219A limits assumed) above, with R16A, A34R counted along it
Sequence of ZO-1 PDZ2 K246A (Q07157 186-264 K246A limits assumed): as the sequence (Q07157 186-264 R219A limits assumed) above, with A34R, K61A counted along it

Take “Phosphatidylinositol 4,5-bisphosphate [PtdIns(4,5)P2]”: the “PtdInsP selectivity (relative binding)” value in the series with GST-ZO1-PDZ2 [1] was “followed by PtdIns(3,4,5)P3, PtdIns(4,5)P2 and PtdIns(3,5)P2”.
Turning to PtdIns(3,4)P2, the “PtdInsP binding as compared to PtdIns(4,5)P2 or PtdIns(3,5)P2” value in the series with GST-ZO1-PDZ2 [2] and with GST-ZO2-PDZ2 was “slightly stronger” each time. Further, the “inhibition of association of GST-ZO2-PDZ2 with the Cx43 peptide” value (“inhibition” below) in [3] is “inhibited association”. Moreover, the “PtdInsP selectivity (relative binding)” value in the series with GST-ZO1-PDZ2 [1] was “slight preference”.
As for ZO-2 PDZ2 (from UniProt Q9UDY2), the Kd (as a rule, the free concentration of one partner at which half of the binding sites on the other are occupied at equilibrium, for simple one-to-one binding) in series [4] was 391 µM.
On to “NH2.PSSRASSRASSRPRPDDLEI.OH [Connexin43 peptide]”, for which the “effect of mutation on peptide binding” value at ZO-1 PDZ2 R219A [5] is on record as “no effect”. For the same molecule, the “effect of mutation on peptide affinity” value at ZO-1 PDZ2 K194A [6] and at ZO-1 PDZ2 R193A [7] was “little effect” throughout. Besides, the “binding to the Cx43 peptide” value on ZO-1 PDZ2 R201A and at ZO-1 PDZ2 K246A was “no significant binding” in each case.
As for phosphatidic acid [PA], in the series on GST-ZO1-PDZ1–3, the lipid binding result was “bound non-selectively”.
For the molecule ZO-1 PDZ2 (from UniProt Q07157), in [8], the Kd was 15.5 µM.
For PtdIns(3,5)P2, the “PtdInsP selectivity (relative binding)” value in the series on GST-ZO1-PDZ2 [1] is “followed by PtdIns(3,4,5)P3, PtdIns(4,5)P2 and PtdIns(3,5)P2”.
With GST-ZO2-PDZ2 WT (domain or fragment), the Kd in [9] came to 9.9 µM. Moreover, in the series with GST-ZO2-PDZ2 WT (mouse), the stoichiometry N – broadly, a count of units in the complex or per binding partner – turned out to be 2.
Take PtdIns(3,4,5)P3: the “PtdInsP binding as compared to PtdIns(4,5)P2 or PtdIns(3,5)P2” value with GST-ZO1-PDZ2 [2] and in the series with GST-ZO2-PDZ2 was “slightly stronger” each time. The “inhibition” value in [3] is reported as “inhibited association”. In the series on GST-ZO1-PDZ2 [1], the “PtdInsP selectivity (relative binding)” value was “followed by PtdIns(3,4,5)P3, PtdIns(4,5)P2 and PtdIns(3,5)P2”.
For phosphatidylinositol [PtdIns], the lipid binding entry with GST-ZO1-PDZ1–3 is “bound non-selectively”.
For phosphatidylserine [PS], in series [3], the “inhibition” value is “no effect”. Moreover, in the series with GST-ZO1-PDZ1–3, the lipid binding result was “bound non-selectively”.
In the case of `Cc1c2oc3c(C)ccc(C(=O)N[C@@H]4C(=O)N[C@H](C(C)C)C(=O)N5CCC[C@H]5C(=O)N(C)CC(=O)N(C)[C@@H](C(C)C)C(=O)O[C@@H]4C)c3nc-2c(C(=O)N[C@@H]2C(=O)N[C@H](C(C)C)C(=O)N3CCC[C@H]3C(=O)N(C)CC(=O)N(C)[C@@H](C(C)C)C(=O)O[C@@H]2C)c(N)c1=O` [actinomycin D] (I: T[dV]P[Sar][NMeV] / II: T[dV]P[Sar][NMeV]; ester I:1-I:C, II:1-II:C; linker I:N-II:N via Actinocin(9to1)), in the series on nuclear speckles, the speckle protein distribution entry was “fewer and/or abnormally large clusters”.
In the case of B1, the “stoichiometry N” value in “SEC” turned out to be 2.
On to PSSRASSRASSRPRPDDLEI [Connexin 43 (Cx43) C-terminal peptide], for which the Kd with ZO-1 PDZ2 R251A amounted to 19 ± 3.4 µM; with ZO-1 PDZ2 K253A, 22 ± 3.6 µM; with ZO-1 PDZ2 R193A [10] it was 11 ± 2.1 µM; with GST-ZO1-PDZ2 WT, 9.9 ± 1.3 µM; in the series with ZO-1 PDZ2 R219A [11], 11 ± 1.6 µM; with ZO-1 PDZ2 K194A [12], 12 ± 1.6 µM. The affinity with ZO-1 PDZ2 R251AK253A, expressed as Kd, was 21 ± 3.2 µM.

The values above are taken from publication PMC3724457 (Cellular and molecular life sciences : CMLS, 2009).
